Measured values: ChEMBL document CHEMBL5724801, “EUbOPEN Chemogenomics Library - Multiplex” (2024)
Several values for one entry are separate records, joined by “and”; a condition that tells them apart may be missing. Identical values can stand only once.

Test system: Fibroblast
Test: Multiplex assay against human fibroblast
Assay type: toxicity, cell-based
In short: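 Cells were classed with CellPathfinder machine-learning gating, first as Hoechst high-intensity objects or normal cells, then (normal cells) as healthy, pyknosed or fragmented nuclei, and finally (pyknosed cells) as mitotic or apoptotic. Staining of live cells at seeding used Hoechst33342, BioTracker Green Microtubule Cytoskeleton Dye, MitoTracker Red and Annexin V Alexa Fluor 680, with imaging on a CQ1 microscope at 37°C and 5% CO2 after compound addition. Tubulin, mitochondrial-mass and membrane-permeability phenotypes are per cents of healthy-nucleus cells.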

[1] = 12 h, 1 µM, compound concentration 1 uM
[2] = 12 h, 10 µM, compound concentration 10 uM
[3] = 24 h, 1 µM, compound concentration 1 uM
[4] = 24 h, 10 µM, compound concentration 10 uM
[5] = 48 h, 1 µM, compound concentration 1 uM
[6] = 48 h, 10 µM, compound concentration 10 uM

C[C@@H]1CN(Cc2ccc(F)cc2)CCN1C(=O)COc1ccc(Cl)cc1NC(N)=O [BX 471 FREE BASE]
Population Apoptotic (%) [1]: 23% and 38%
Population Fragmented Nuclei (%) [1]: 10% and 26%
Population Healthy Nuclei (%) [1]: 73% and 47%
Population Hoechst High Intensity Objects (%) [1]: 3% and 7%
Population Mitotic Cells (%) [1]: 76% and 61%
Population Normal (%) [1]: 96% and 92%
Population Pyknosed Nuclei (%) [1]: 15% and 26%
Population Tubulin-Different-Phenotype (%) [1]: 35% and 48%
Total Cell Count [1]: 138 and 182
Population Apoptotic (%) [2]: 38% and 40%
Population Fragmented Nuclei (%) [2]: 27% and 36%
Population Healthy Nuclei (%) [2]: 45% and 27%
Population Hoechst High Intensity Objects (%) [2]: 7% and 11%
Population Mitotic Cells (%) [2]: 61% and 60%
Population Normal (%) [2]: 92% and 88%
Population Pyknosed Nuclei (%) [2]: 26% and 35%
Population Tubulin-Different-Phenotype (%) [2]: 81% and 77%
Total Cell Count [2]: 240 and 126
Population Apoptotic (%) [3]: 52% and 51%
Population Fragmented Nuclei (%) [3]: 13% and 20%
Population Healthy Nuclei (%) [3]: 74% and 52%
Population Hoechst High Intensity Objects (%) [3]: 0% and 6%
Population Mitotic Cells (%) [3]: 47% and 48%
Population Normal (%) [3]: 99% and 93%
Population Pyknosed Nuclei (%) [3]: 11% and 27%
Population Tubulin-Different-Phenotype (%) [3]: 33% and 52%
Total Cell Count [3]: 147 and 160
Population Apoptotic (%) [4]: 43% and 46%
Population Fragmented Nuclei (%) [4]: 28% and 34%
Population Healthy Nuclei (%) [4]: 43% and 36%
Population Hoechst High Intensity Objects (%) [4]: 4% and 8%
Population Mitotic Cells (%) [4]: 56% and 53%
Population Normal (%) [4]: 95% and 91%
Population Pyknosed Nuclei (%) [4]: 28% and 29%
Population Tubulin-Different-Phenotype (%) [4]: 75% and 89%
Total Cell Count [4]: 225 and 118
Population Apoptotic (%) [5]: 55% and 63%
Population Fragmented Nuclei (%) [5]: 16% and 31%
Population Healthy Nuclei (%) [5]: 67% and 55%
Population Hoechst High Intensity Objects (%) [5]: 5%
Population Mitotic Cells (%) [5]: 45% and 36%
Population Normal (%) [5]: 94% and 97%
Population Pyknosed Nuclei (%) [5]: 15% and 13%
Population Tubulin-Different-Phenotype (%) [5]: 40% and 54%
Total Cell Count [5]: 138 and 172
Population Apoptotic (%) [6]: 58% and 41%
Population Fragmented Nuclei (%) [6]: 31% and 42%
Population Healthy Nuclei (%) [6]: 49% and 42%
Population Hoechst High Intensity Objects (%) [6]: 7% and 6%
Population Mitotic Cells (%) [6]: 41% and 58%
Population Normal (%) [6]: 92% and 93%
Population Pyknosed Nuclei (%) [6]: 18% and 14%
Population Tubulin-Different-Phenotype (%) [6]: 77% and 91%
Total Cell Count [6]: 234 and 122

COc1ccc(-n2c(C)c([N+](=O)[O-])c3ccc(O)cc32)cc1
Population Apoptotic (%) [1]: 18% and 14.29%
Population Fragmented Nuclei (%) [1]: 8.91% and 3.57%
Population Healthy Nuclei (%) [1]: 66.34% and 79.76%
Population Hoechst High Intensity Objects (%) [1]: 0%
Population Membrane Permeable-Phenotype (%) [1]: 5.97% and 4.48%
Population Mitochondria Different-Phenotype (%) [1]: 7.46%
Population Mitotic Cells (%) [1]: 82% and 85.71%
Population Normal (%) [1]: 100%
Population Pyknosed Nuclei (%) [1]: 24.75% and 16.67%
Population Tubulin-Different-Phenotype (%) [1]: 13.43% and 18.66%
Total Cell Count [1]: 202 and 168
Population Apoptotic (%) [2]: 17.65% and 23.08%
Population Fragmented Nuclei (%) [2]: 6.97% and 4.59%
Population Healthy Nuclei (%) [2]: 67.66% and 77.52%
Population Hoechst High Intensity Objects (%) [2]: 0%
Population Membrane Permeable-Phenotype (%) [2]: 5.15% and 4.73%
Population Mitochondria Different-Phenotype (%) [2]: 6.62% and 11.24%
Population Mitotic Cells (%) [2]: 82.35% and 76.92%
Population Normal (%) [2]: 100%
Population Pyknosed Nuclei (%) [2]: 25.37% and 17.89%
Population Tubulin-Different-Phenotype (%) [2]: 14.71% and 28.4%
Total Cell Count [2]: 201 and 218
Population Apoptotic (%) [3]: 9.52% and 17.86%
Population Fragmented Nuclei (%) [3]: 11.01% and 2.84%
Population Healthy Nuclei (%) [3]: 69.72% and 81.25%
Population Hoechst High Intensity Objects (%) [3]: 0%
Population Membrane Permeable-Phenotype (%) [3]: 4.61% and 4.2%
Population Mitochondria Different-Phenotype (%) [3]: 3.29% and 5.59%
Population Mitotic Cells (%) [3]: 90.48% and 82.14%
Population Normal (%) [3]: 100%
Population Pyknosed Nuclei (%) [3]: 19.27% and 15.91%
Population Tubulin-Different-Phenotype (%) [3]: 10.53% and 19.58%
Total Cell Count [3]: 218 and 176
Population Apoptotic (%) [4]: 15.38% and 16.67%
Population Fragmented Nuclei (%) [4]: 4.88% and 5%
Population Healthy Nuclei (%) [4]: 76.1% and 84.09%
Population Hoechst High Intensity Objects (%) [4]: 0%
Population Membrane Permeable-Phenotype (%) [4]: 3.85% and 2.7%
Population Mitochondria Different-Phenotype (%) [4]: 8.33% and 6.49%
Population Mitotic Cells (%) [4]: 84.62% and 83.33%
Population Normal (%) [4]: 100%
Population Pyknosed Nuclei (%) [4]: 19.02% and 10.91%
Population Tubulin-Different-Phenotype (%) [4]: 15.38% and 20.54%
Total Cell Count [4]: 205 and 220
Population Apoptotic (%) [5]: 26.32% and 22.22%
Population Fragmented Nuclei (%) [5]: 9.8% and 4.74%
Population Healthy Nuclei (%) [5]: 82.45% and 85.79%
Population Hoechst High Intensity Objects (%) [5]: 0%
Population Membrane Permeable-Phenotype (%) [5]: 0% and 1.84%
Population Mitochondria Different-Phenotype (%) [5]: 9.41% and 2.45%
Population Mitotic Cells (%) [5]: 73.68% and 77.78%
Population Normal (%) [5]: 100%
Population Pyknosed Nuclei (%) [5]: 7.76% and 9.47%
Total Cell Count [5]: 245 and 190
Population Apoptotic (%) [6]: 28.57% and 38.89%
Population Fragmented Nuclei (%) [6]: 7.73% and 4.61%
Population Healthy Nuclei (%) [6]: 85.51% and 78.8%
Population Hoechst High Intensity Objects (%) [6]: 0%
Population Membrane Permeable-Phenotype (%) [6]: 3.39% and 7.02%
Population Mitochondria Different-Phenotype (%) [6]: 10.17% and 5.85%
Population Mitotic Cells (%) [6]: 71.43% and 61.11%
Population Normal (%) [6]: 100%
Population Pyknosed Nuclei (%) [6]: 6.76% and 16.59%
Population Tubulin-Different-Phenotype (%) [6]: 10.17% and 28.07%
Total Cell Count [6]: 207 and 217
